Laboratory results reported in ChEMBL document CHEMBL1134598, “Synthesis, ionotropic glutamate receptor binding affinity, and structure-activity relationships of a new set of 4,5-dihydro-8-heteroaryl-4-oxo-1,2,4-triazolo[1,5-a]quinoxaline-2-carboxylates analogues of TQX-173” (J Med Chem, 2001).

How the values were obtained:
[1] = target: Glutamate receptor ionotropic, AMPA (Rattus norvegicus, UniProt P19490+P19491+P19492+P19493); assay: Binding affinity at ionotropic glutamate receptor AMPA in rat cortical membranes [3H]AMPA displacement.; assay type: cell membranes
[2] = target: T1, Glutamate NMDA receptor (Rattus norvegicus) (UniProt P35439+Q00959+Q00960+Q00961+Q62645+Q8VHN2+Q9R1M7); assay: Inhibition of [3H]- glycine binding to NMDA receptor of rat membrane; set-up: concentration or dose not given beside the values; settings: concentration not given here
Procedure, shortened: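 Rat cortical synaptic membranes, [3H]glycine at 10 nM (KD 75 nM under these conditions). Compounds from 1 mM stock in 50% DMSO, diluted in buffer; four to six concentrations in triplicate, three or four displacement curves. IC50 converted to Ki by Cheng-Prusoff.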

[3] = target: Glutamate receptor ionotropic, kainate (Rattus norvegicus) (UniProt P22756+Q01812+P42260+P42264+Q63273); assay: Inhibition of [3H]KA binding to kainate receptor in rat brain membranes; assay type: cell membranes; set-up: concentration or dose not given beside the values; settings: concentration not given here
Procedure, shortened: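 Rat membranes resuspended at 0.5 mg protein/mL in 0.05 M Tris-citrate pH 7.4, preincubated 37 °C for 30 min, washed three times in ice-cold buffer. Incubated on ice for 60 min with 5 nM [3H]kainate and test compound. Nonspecific binding defined with 1 mM glutamate. Bound ligand recovered by GF/C filtration. Single-point inhibition measured at 100 µM.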

[4] = Antagonism at NMDA receptor in mouse cortical wedge preparation expressed as concentration that inhibits by 50% depolarizations induced by 5 uM AMPA; assay type: functional; settings: in the assay text read “5 uM NMDA” for “5 uM AMPA”
Procedure, shortened: (§1)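 Mouse cortical wedges, gray matter perfused with Mg2+-free medium. Agonists (5 µM AMPA or 5 µM NMDA) applied for 2 min every 15 min until control peaks stabilised, then continuous superfusion with antagonist while agonist applications continued. IC50 from depolarization peaks with agonist plus antagonist compared to control peaks; four separate determinations.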

[5] = target: Glutamate NMDA receptor; assay: Ability to displace [3H]glycine from NMDA receptor in rat corticaln membranes; assay type: cell membranes
[6] = target: Glutamate NMDA receptor; assay: Ability to displace [3H]glycine from NMDA receptor in rat cortical membranes; assay type: cell membranes
Procedure, shortened: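 Rat cortical synaptic membranes; [3H]glycine at 10 nM (KD 75 nM under these conditions). Test compound from 1 mM stock in 50% DMSO, diluted in buffer; four to six concentrations in triplicate, three or four displacement curves. IC50 by curve fitting, converted to Ki by Cheng-Prusoff.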

[7] = Antagonism at NMDA receptor in mouse cortical wedge preparation expressed as concentration that inhibits by 50% depolarizations induced by 5 uM NMDA
[8] = target: Glutamate receptor ionotropic, kainate; assay: Inhibition of [3H]KA binding to kainate receptor of rat brain membranes; assay type: cell membranes, Membrane
[9] = target: Glutamate NMDA receptor; assay: Inhibition of [3H]-(+)-MK-801 binding to NMDA receptor ion-channel complex of rat cortical memembranes; assay type: protein-complex assay
Procedure, shortened: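 Rat cortical membranes washed in 5 mM Tris-HCl pH 7.4 with 0.08% Triton X-100, 0.2-0.3 mg protein/tube. Incubated with 2.5 nM [3H]-(+)-MK-801, 10 µM glutamate and 0.1 µM glycine at room temperature for 120 min. IC50 or % inhibition at 100 µM; three or four determinations in triplicate.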

[10] = target: Glutamate receptor ionotropic, AMPA (Mus musculus, UniProt P23818+P23819+Q9Z2W8+Q9Z2W9); assay: Antagonism at ionotropic glutamate receptor AMPA in mouse cortical wedge preparation; assay type: functional
Procedure, shortened: as §1, with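 “wedges” for “wedges, gray matter”, “medium; AMPA” for “medium. Agonists”, “µM)” for “µM AMPA or 5 µM NMDA)”, “with” for “to”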

[11] = target: Glutamate receptor ionotropic, kainate; assay: Inhibition of specific binding of [3H]KA at kainate receptor in rat brain membranes; assay type: cell membranes
Procedure, shortened: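 Membranes preincubated at 37 °C for 30 min in 0.05 M Tris-citrate pH 7.4, then washed; 0.2-0.3 mg protein with 5 nM [3H]kainate on ice for 60 min. Nonspecific binding defined with 1 mM glutamate; bound ligand separated by glass-fibre filtration.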

[12] = target: T1, Glutamate NMDA receptor (Rattus norvegicus); assay: Percent inhibition of stimulated [3H](+)-MK-801 binding against N-methyl-D-aspartate glutamate receptor; assay type: protein-complex assay; settings: concentration not given here
Procedure, shortened: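 Rat cortical membranes washed in 5 mM Tris-HCl pH 7.4 containing 0.08% Triton X-100, then put through further resuspension/centrifugation cycles. Incubation for 120 min at room temperature with 2.5 nM [3H]-(+)-MK-801, 10 µM glutamate and 0.1 µM glycine. Percent inhibition of specific binding at 100 µM; three or four determinations in triplicate.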

[13] = Inhibition of specific binding of [3H]KA against iGluRs

CCOC(=O)c1nc2c(O)nc3cc(Cl)c([N+](=O)[O-])cc3n2n1
Ki [1]: 47 µM | inhibition [2]: 10.2% | inhibition [3]: 35%

O=C(O)c1cc(O)c2c(Cl)cc(Cl)cc2n1
IC50 [4]: 4.7 µM | Ki [5]: 0.09 µM

O=C(O)c1nc2c(O)nc3cc(Cl)c(-n4cccc4)cc3n2n1
Ki [6]: 0.86 µM | IC50 [7]: 52 µM | IC50 [8]: 36 µM | Ki [1]: 0.86 µM | IC50 [9]: 11.7 µM | IC50 [10]: 3 µM

CCOC(=O)c1nc2c(O)nc3cc(Cl)c(-n4ccc(C=O)c4)cc3n2n1
Ki [6]: 19 µM | IC50 [8]: 88 µM | Ki [1]: 1.9 µM

CCOC(=O)c1nc2c(O)nc3cc(Cl)c(-n4cccn4)cc3n2n1
Ki [11]: 7.1 µM | inhibition [3]: 20%

O=C(O)c1nc2c(=O)[nH]c3cc(Cl)c(-n4cccn4)cc3n2n1
IC50 [7]: 150 µM | IC50 [8]: 20 µM | Ki [1]: 4.3 µM | IC50 [9]: 16.8 µM | IC50 [10]: 3 µM | Ki [5]: 5.3 µM

O=C(O)c1nc2c(O)nc3cc(-n4cnnc4)ccc3n2n1
Ki [1]: 4.3 µM | inhibition [2]: 0% | inhibition [3]: 44%

CCOC(=O)c1nc2c(O)nc3ccc(N)cc3n2n1
inhibition [2]: 16%

O=C(O)c1nc2c(O)nc3ccc(-n4cnnc4)cc3n2n1
IC50 [8]: 90 µM | Ki [1]: 17.2 µM | inhibition [2]: 0% | inhibition [12]: 20%

NS(=O)(=O)c1cccc2c1c([N+](=O)[O-])cc1nc(O)c(O)nc12 [NBQX]
inhibition [2]: 3% | IC50 [9]: 0.2 µM

CCOC(=O)c1nc2c(O)nc3cc(Cl)c(-n4cnnc4)cc3n2n1
inhibition [2]: 15%

Nc1ccc2nc(O)c3nc(C(=O)O)nn3c2c1
IC50 [8]: 81 µM | Ki [1]: 44 µM | inhibition [2]: 35%

CCOC(=O)c1nc2c(O)nc3ccc(-n4cnnc4)cc3n2n1
inhibition [2]: 0% | inhibition [3]: 20%

CCOC(=O)c1nc2c(O)nc3ccc([N+](=O)[O-])cc3n2n1
inhibition [2]: 35%

O=C(O)c1nc2c(O)nc3cc(Cl)c(-n4ccnc4)cc3n2n1
inhibition [2]: 45% | inhibition [12]: 45%

O=Cc1ccn(-c2cc3c(cc2Cl)nc(O)c2nc(C(=O)O)nn23)c1
Ki [6]: 28 µM | IC50 [4]: 23 µM | IC50 [8]: 8.9 µM | Ki [1]: 0.53 µM | IC50 [9]: 43 µM | IC50 [10]: 1.2 µM

O=C(O)c1nc2c(O)nc3cc(Cl)c([N+](=O)[O-])cc3n2n1
Ki [11]: 2.2 µM | IC50 [9]: 17.8 µM

CCOC(=O)c1nc2c(O)nc3cc(Cl)c(-n4ccnc4)cc3n2n1
inhibition [2]: 39%

CCOC(=O)c1nc2c(=O)[nH]c3cc(Cl)c(N)cc3n2n1
IC50 [8]: 84 µM | Ki [1]: 20.4 µM | Ki [5]: 4.8 µM

O=C(O)c1nc2c(O)nc3ccc([N+](=O)[O-])cc3n2n1
inhibition [3]: 16% | Ki [5]: 79.4 µM

CCOC(=O)c1nc2c(O)nc3cc(-n4cnnc4)ccc3n2n1
Ki [1]: 10.1 µM | inhibition [2]: 8% | inhibition [3]: 35%

O=C(O)c1nc2c(O)nc3cc(Cl)c(-n4cnnc4)cc3n2n1 [TQX-173]
IC50 [4]: 46 µM | IC50 [9]: 68 µM | IC50 [10]: 2.3 µM | Ki [5]: 33.5 µM

CCOC(=O)c1nc2c(O)nc3cc(Cl)c(-n4cccc4)cc3n2n1
Ki [11]: 23 µM | Ki [1]: 18.4 µM | inhibition [3]: 7%

CCOC(=O)c1nc2c(O)nc3cc(Cl)c(-n4cncn4)cc3n2n1
Ki [1]: 17.2 µM | inhibition [2]: 28% | inhibition [3]: 29%

Nc1cc2c(cc1Cl)nc(O)c1nc(C(=O)O)nn12
IC50 [8]: 22.4 µM | Ki [1]: 4.9 µM | IC50 [9]: 5.6 µM | Ki [5]: 3.6 µM

O=C(O)c1nc2c(O)nc3cc(Cl)c(-n4cncn4)cc3n2n1
IC50 [7]: 350 µM | IC50 [13]: 48 µM | Ki [1]: 3.7 µM | inhibition [2]: 35% | inhibition [12]: 30% | IC50 [10]: 12 µM
